Test results: ChEMBL document CHEMBL2057101, “Fluorocyclines. 2. Optimization of the C-9 side-chain for antibacterial activity and oral efficacy” (J Med Chem, 2012)
Values after ≈ are worked out from the molar mass of the structure shown.

Assays:
Type in all cases: functional
Staphylococcus aureus [1] = assay: Antibacterial activity against tetracycline-resistant Staphylococcus aureus isolate SA161 expressing TetM gene
How it was run: (§1)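 Broth microdilution MIC following CLSI methods in cation-adjusted Mueller Hinton broth, prepared fresh and held at 4 °C before testing. Defibrinated horse blood added to the medium where appropriate. Runs accepted when quality control ranges for comparator antibiotics and ATCC QC strains were met.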

Klebsiella pneumoniae = assay: Antibacterial activity against Klebsiella pneumoniae ATCC 13883
How it was run: (§2)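 MIC by broth microdilution in liquid medium per CLSI, in cation-adjusted Mueller Hinton broth made fresh and held at 4 °C before testing. Horse blood (defibrinated) added to the medium where appropriate. Runs were accepted only when the comparator antibiotics and ATCC QC strains fell within their recommended ranges.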

Escherichia coli [2] = assay: Antibacterial activity against Escherichia coli isolate EC155 expressing tetA gene; how it was run: as §2
Escherichia coli [3] = assay: Antibacterial activity against Escherichia coli ATCC 25922 isolate 107; how it was run: as §2
Streptococcus pneumoniae [4] = assay: Antibacterial activity against Streptococcus pneumoniae ATCC 49619 isolate 106; how it was run: as §2
Staphylococcus aureus [5] = assay: Antibacterial activity against tetracycline-susceptible Staphylococcus aureus ATCC 13709 Smith isolate SA100; how it was run: as §1
Staphylococcus aureus [6] = assay: Antibacterial activity against tetracycline-resistant Staphylococcus aureus isolate SA158 expressing TetK gene
Streptococcus pneumoniae [7] = assay: Antibacterial activity against tetracycline-resistant Streptococcus pneumoniae isolate 160 expressing tetM gene

| Structure (SMILES) | MIC (Staphylococcus aureus [1]) [µg/mL] | MIC (Klebsiella pneumoniae) [µg/mL] | MIC (Escherichia coli [2]) [µg/mL] | MIC (Escherichia coli [3]) [µg/mL] | MIC (Streptococcus pneumoniae [4]) [µg/mL] | MIC (Staphylococcus aureus [5]) [µg/mL] | MIC (Staphylococcus aureus [6]) [µg/mL] | MIC (Streptococcus pneumoniae [7]) [µg/mL] |
| --- | --- | --- | --- | --- | --- | --- | --- | --- |
| CN(C)[C@@H]1C(O)=C(C(N)=O)C(=O)[C@@]2(O)C(O)=C3C(=O)c4c(O)c(NS(=O)(=O)c5cccs5)cc(F)c4C[C@H]3C[C@@H]12 | 1 (≈ 1.68 µM) | > 32 | > 32 | > 32 | 0.25 (≈ 0.421 µM) | 0.5 (≈ 0.842 µM) | 0.5 (≈ 0.842 µM) | 1 (≈ 1.68 µM) |
| CN(C)[C@@H]1C(O)=C(C(N)=O)C(=O)[C@@]2(O)C(O)=C3C(=O)c4c(O)c(NC(=O)c5cccc(C(F)(F)F)c5)cc(F)c4C[C@H]3C[C@@H]12 | 0.5 (≈ 0.807 µM) | > 32 | > 32 | > 32 | > 32 | 0.25 (≈ 0.404 µM) | 0.13 (≈ 0.21 µM) | > 32 |
| CN(C)[C@@H]1C(O)=C(C(N)=O)C(=O)[C@@]2(O)C(O)=C3C(=O)c4c(O)c(NC(=O)[C@@H]5CCCCN5C)cc(F)c4C[C@H]3C[C@@H]12 | 8 (≈ 14 µM) | 2 (≈ 3.49 µM) | > 32 | 0.5 (≈ 0.873 µM) | 0.13 (≈ 0.227 µM) | 2 (≈ 3.49 µM) | 1 (≈ 1.75 µM) | 0.25 (≈ 0.437 µM) |
| CN(C)[C@@H]1C(O)=C(C(N)=O)C(=O)[C@@]2(O)C(O)=C3C(=O)c4c(O)c(NC(=O)[C@H]5CCCN5C)cc(F)c4C[C@H]3C[C@@H]12 | 2 (≈ 3.58 µM) | 4 (≈ 7.16 µM) | 16 (≈ 28.6 µM) | 2 (≈ 3.58 µM) | 0.25 (≈ 0.448 µM) | 2 (≈ 3.58 µM) | 2 (≈ 3.58 µM) | 0.25 (≈ 0.448 µM) |
| CN(C)c1ccc(C(=O)Nc2cc(F)c3c(c2O)C(=O)C2=C(O)[C@]4(O)C(=O)C(C(N)=O)=C(O)[C@@H](N(C)C)[C@@H]4C[C@@H]2C3)cc1 | 0.063 (≈ 0.106 µM) | > 32 | > 32 | > 32 | 2 (≈ 3.36 µM) | 0.063 (≈ 0.106 µM) | 0.063 (≈ 0.106 µM) | 8 (≈ 13.5 µM) |
| CN(C)[C@@H]1C(O)=C(C(N)=O)C(=O)[C@@]2(O)C(O)=C3C(=O)c4c(O)c(NC(=O)[C@@H]5CC(F)(F)CN5C)cc(F)c4C[C@H]3C[C@@H]12 | 1 (≈ 1.68 µM) | > 32 | > 32 | > 32 | 0.5 (≈ 0.841 µM) | 1 (≈ 1.68 µM) | 1 (≈ 1.68 µM) | 0.5 (≈ 0.841 µM) |
| CN(C)[C@@H]1C(O)=C(C(N)=O)C(=O)[C@@]2(O)C(O)=C3C(=O)c4c(O)c(NCCNC(C)(C)C)cc(F)c4C[C@H]3C[C@@H]12 | 4 (≈ 7.32 µM) | 8 (≈ 14.6 µM) | 16 (≈ 29.3 µM) | 2 (≈ 3.66 µM) | 0.125 (≈ 0.229 µM) | 1 (≈ 1.83 µM) | 1 (≈ 1.83 µM) | 0.25 (≈ 0.457 µM) |
| CN(C)[C@@H]1C(O)=C(C(N)=O)C(=O)[C@@]2(O)C(O)=C3C(=O)c4c(O)c(N)cc(F)c4C[C@H]3C[C@@H]12 | 2 (≈ 4.47 µM) | 4 (≈ 8.94 µM) | 32 (≈ 71.5 µM) | 2 (≈ 4.47 µM) | 0.25 (≈ 0.559 µM) | 0.25 (≈ 0.559 µM) | 2 (≈ 4.47 µM) | 4 (≈ 8.94 µM) |
| CN(C)[C@@H]1C(O)=C(C(N)=O)C(=O)[C@@]2(O)C(O)=C3C(=O)c4c(O)c(Nc5ccncn5)cc(F)c4C[C@H]3C[C@@H]12 | 2 (≈ 3.81 µM) | 8 (≈ 15.2 µM) | > 32 | 2 (≈ 3.81 µM) | 0.063 (≈ 0.12 µM) | 0.25 (≈ 0.476 µM) | 2 (≈ 3.81 µM) | 0.5 (≈ 0.951 µM) |
| CN(C)[C@@H]1C(O)=C(C(N)=O)C(=O)[C@@]2(O)C(O)=C3C(=O)c4c(O)c(NC(=O)[C@H]5CCCN5)cc(F)c4C[C@H]3C[C@@H]12 | 2 (≈ 3.67 µM) | 8 (≈ 14.7 µM) | 32 (≈ 58.8 µM) | 4 (≈ 7.35 µM) | 0.13 (≈ 0.239 µM) | 2 (≈ 3.67 µM) | 4 (≈ 7.35 µM) | 0.5 (≈ 0.918 µM) |
| CN(C)c1cc(F)c2c(c1O)C(=O)C1=C(O)[C@]3(O)C(=O)C(C(N)=O)=C(O)[C@@H](N(C)C)[C@@H]3C[C@@H]1C2 | 4 (≈ 8.41 µM) | 8 (≈ 16.8 µM) | 32 (≈ 67.3 µM) | 4 (≈ 8.41 µM) | 0.25 (≈ 0.526 µM) | 1 (≈ 2.1 µM) | 4 (≈ 8.41 µM) | 4 (≈ 8.41 µM) |
| CN(C)c1cccc(C(=O)Nc2cc(F)c3c(c2O)C(=O)C2=C(O)[C@]4(O)C(=O)C(C(N)=O)=C(O)[C@@H](N(C)C)[C@@H]4C[C@@H]2C3)c1 | 0.13 (≈ 0.219 µM) | > 32 | > 32 | > 32 | > 32 | 0.13 (≈ 0.219 µM) | 0.13 (≈ 0.219 µM) | > 32 |
| CN(C)[C@@H]1C(O)=C(C(N)=O)C(=O)[C@@]2(O)C(O)=C3C(=O)c4c(O)c(NC(=O)[C@@H]5CCN5)cc(F)c4C[C@H]3C[C@@H]12 | 0.13 (≈ 0.245 µM) | 1 (≈ 1.88 µM) | 16 (≈ 30.2 µM) | 0.25 (≈ 0.471 µM) | 0.16 (≈ 0.302 µM) | 0.25 (≈ 0.471 µM) | 0.5 (≈ 0.942 µM) | 0.031 (≈ 0.0584 µM) |
| CC(C)N1CCC[C@H]1C(=O)Nc1cc(F)c2c(c1O)C(=O)C1=C(O)[C@]3(O)C(=O)C(C(N)=O)=C(O)[C@@H](N(C)C)[C@@H]3C[C@@H]1C2 | 1 (≈ 1.7 µM) |  | 8 (≈ 13.6 µM) | 2 (≈ 3.41 µM) | ≤ 0.016 | 0.5 (≈ 0.852 µM) | 0.25 (≈ 0.426 µM) | ≤ 0.016 |
